Screening data (PubChem)
Most compounds without a hit are left out; they make up all but 2.3% or so of the library.
ZTA DNA inh: counter-screen for EBNA-1 inhibitors: inhibitors of Epstein-Barr virus ZTA; ZTA-DNA binding, fluorescence polarization; inhibition, % at 11 µM; actives 0.15% (n = 320,000); AID 2234; in the data active = inhibition above about 33%
Target sequence (P03206 whole entry, looked up): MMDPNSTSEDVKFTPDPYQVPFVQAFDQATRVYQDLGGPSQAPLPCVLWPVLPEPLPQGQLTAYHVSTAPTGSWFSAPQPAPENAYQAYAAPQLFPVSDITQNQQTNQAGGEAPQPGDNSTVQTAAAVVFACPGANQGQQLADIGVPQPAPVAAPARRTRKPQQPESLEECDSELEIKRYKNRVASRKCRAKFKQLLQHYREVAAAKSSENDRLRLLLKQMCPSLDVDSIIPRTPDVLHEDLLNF
GPR7 antagonist: blocks human GPR7 receptor signaling; GPR7-expressing cells, fluorescence antagonist assay; AID 1861; actives 1.1% (n = 290,000); inhibition, % at 4.4 µM; in the data active = inhibition above about 16%, passing the limit was not always enough;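 note: cells stimulated with the agonist NPW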
Target sequence (P48145 whole entry, looked up): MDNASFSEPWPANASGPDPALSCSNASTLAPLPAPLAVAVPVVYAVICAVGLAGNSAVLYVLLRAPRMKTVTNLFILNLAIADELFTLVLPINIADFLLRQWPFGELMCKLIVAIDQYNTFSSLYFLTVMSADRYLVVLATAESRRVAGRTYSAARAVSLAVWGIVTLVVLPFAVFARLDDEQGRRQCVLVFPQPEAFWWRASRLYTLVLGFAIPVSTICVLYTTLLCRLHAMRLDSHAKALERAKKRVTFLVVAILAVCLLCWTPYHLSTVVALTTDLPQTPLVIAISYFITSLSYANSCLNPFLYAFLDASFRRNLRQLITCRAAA
HCV NS3 hel inh: inhibitors of Hepatitis C virus NS3 helicase. NS3 helicase DNA unwinding, Cy5 molecular beacon fluorescence. inhibition, % at 10.9 µM. actives 0.56% (n = 290,000);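 active = inhibition above the mean of all tested compounds plus 3 SD, set per campaign, cut at about 35% in these data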
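Assay system: hepatitis C virus NS3 helicase domain fragment enzyme. Also added: annealed dual-labelled DNA beacon duplex, ATP-started. Timing: 1 h reaction at 25 °C, ATP-initiated. Technique: Cy5 fluorescence at 0 and 60 min, beacon hairpin quenching. Evaluation: % inhibition of unwinding. Replication: one well per compound.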
core dimer inh: HCV core protein dimerization inhibition. actives 0.33% (n = 300,000). inhibition, % at 5 µM. AID 1899. TR-FRET GST/Flag-core106 dimerization, 1536-well;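 active = inhibition above the mean of all tested compounds plus 3 SD, set per screening campaign, cut at about 45% in these data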
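Material: Tagged HCV core106 pair (GST and Flag) | Amount: GST-core106 13.5 nM, Flag-core106 17 nM | Medium: KF-containing HEPES buffer, pH 7.45, DTT, CHAPS, BSA | Reagent: Eu donor and XL665 acceptor anti-tag antibodies | Schedule: 4 h at 22.5 °C | Technique: Time-resolved FRET, ex 340 nm, em 617 and 671 nm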
EBNA-1 inh: blocks EBNA-1 binding to DNA; EBNA-1 DNA binding, fluorescence polarization; inhibition, % at 14.8 µM; actives 0.34% (n = 300,000); in the data active = inhibition above about 28%
EBV gp42 inh: blocks Epstein-Barr virus glycoprotein 42 binding | inhibition, % (tested at 21.74 µM) | Fluorescence polarization binding assay, mP read-out | actives 0.42% (n = 220,000) | AID 1085; in the data active = inhibition above about 50%
Hits are given with their value; n = inactive; x = no result given; ! = not confirmed by another sample.

SMILES | ZTA DNA inh | GPR7 antagonist | HCV NS3 hel inh | core dimer inh | EBNA-1 inh | EBV gp42 inh
COc1ccc(S(=O)(=O)c2c(N)n(Cc3ccco3)c3nc4ccccc4nc23)cc1 | n | n | n | 72 | n | 50
Cc1cccc(-c2ncc(CN3CCN(CCC(C)C)C(CCO)C3)cn2)c1 (centres undefined) | n | 18.5 | n | n | n | n
CC1CC(C)CN(S(=O)(=O)c2ccc(C(=O)N3CCCC3)cc2)C1 (centres undefined) | n | n | n | n | n | x
CCOc1ccc(Cn2c3ccc(OC)cc3c3nc4ccccc4nc32)cc1OC | n | n | n | n | n | 56.0
COc1ccc(N=C2S/C(=C\c3ccc(OCC(=O)O)cc3)C(=O)N2CCc2c[nH]c3ccccc23)cc1 | x | n | n | x | x | 84
O=C(c1ccco1)[C@@H]1[C@@H]2C(=O)N(c3ccc(Br)cc3)C(=O)[C@@H]2C2c3ccccc3C=CN21 (some centres undefined) | x | n | 43 | x | x | x
O=C(CSc1cccc(C(F)(F)F)c1)NC(=O)NCc1ccco1 | n | n | n | 50.6 | n | n
Cc1ccc(C)c(CN2C(=O)C3CCCN3c3ccc(S(=O)(=O)N4CCOCC4)cc32)c1 (centres undefined) | n | n | n | 51 | n | n
COc1cccc(CN2CCN(Cc3cccc(Oc4ccccc4)c3)CC2)c1OC | n | n | n | n | n | x
O=C(COC(=O)C1CC2CCCC(C1)C2=O)Nc1ccc(Cl)cn1 (centres undefined) | n | x | x | x | x | x
O=[N+]([O-])c1ccc2c(OCc3nnc(-c4ccccc4Br)o3)ncnc2c1 | n | n | n | n | n | n
CCN(CC)c1ccc2c(C)cc(=O)oc2c1 | n | x | x | x | x | x
CC(NC(=O)COC(=O)COc1ccc(C(=O)c2ccccc2)cc1)c1ccccc1 (centres undefined) | n | x | x | x | x | x
Cc1ccc(NC(=S)NCCN(C2CCCCC2)C2CCCC2)cc1 | n | 31.1 | n | n | n | n
COC(=O)c1cc(C(=O)OCC(=O)NCc2cccs2)cc([N+](=O)[O-])c1 | n | x | x | x | x | x
CCCn1c(SCC(=O)Nc2ccccc2Oc2ccccc2)n[nH]c1=O | n | n | n | n | n | n
Cc1ccc(NC(=O)Nc2ccc(F)c(Cl)c2)cc1 | n | 28.9 | n | n | n | n
COc1ccc(C2CC(c3ccccc3)=NN2c2ccc(/C=N/NC(=O)c3ccncc3)cc2)cc1 (centres undefined) | n | n | n | 48 | n | n
COc1ccc(C2NC(=S)NC3=C2CCCC3=C2SCCS2)cc1 (centres undefined) | n | n | n | 47.9 | n | n
CC(C)CNC(=O)NC(=O)COC(=O)c1cc(F)cc(F)c1 | n | n | n | n | 88 | n
O=C(c1cc2ccccc2cc1O)N1CCN(c2cccc(Cl)c2)CC1 | n | x | x | n | n | x
O=C(Nc1ccc(Cl)c(Cl)c1)Nc1nnc(-c2ccncc2)s1 | n | n | n | 87.4 | n | 82.9
COc1ccc(OC)c(-c2nn(-c3ccccc3)cc2C(=O)NCC(c2cccs2)N2CCOCC2)c1 (centres undefined) | n | x | x | n | n | x
O=C(Cc1ccc([N+](=O)[O-])cc1)N1CCN=C1SCc1ccccc1 | n | n | n | n | n | n
COC(=O)c1cc(S(=O)(=O)N2CCCCCC2)cn1C | n | n | n | n | n | x
SMILES | ZTA DNA inh | GPR7 antagonist | HCV NS3 hel inh | core dimer inh | EBNA-1 inh | EBV gp42 inh
O=c1[nH]c2cc3c(cc2cc1CN(Cc1nnnn1CC1CCCO1)C1CCCCC1)OCO3 (centres undefined) | n | n | n | n | n | 57
CCC(=O)N1CCc2cc(S(=O)(=O)NCCc3ccc(S(N)(=O)=O)cc3)ccc21 | n | n | n | n | n | x
COC(=O)CCn1nc(-c2ccc(C)cc2)c2ccccc2c1=O | n | n | n | n | n | n
CC(=O)N1CCN(c2ccccc2NC(=O)COc2ccc(Cl)cc2Cl)CC1 | n | 19 | n | n | n | n
O=C(CNS(=O)(=O)c1cccc(Cl)c1)Nc1ccc(-c2nc3ccccc3s2)cc1 | n | n | n | n | 54.7 | n
C=CCC1(CC=C)CCCN1C(=O)CC1C(=O)NCCN1Cc1cccc(OC)c1OC (centres undefined) | n | n | n | n | n | n
CC(=O)c1ccc(NC(=O)CN2C(=O)/C(=C/C=C/c3ccccc3)SC2=S)cc1 | n | n | n | 65.0 | n | n
Cc1sc(NC(=O)c2ccco2)c(CN2CCN(c3ccc(F)cc3)CC2)c1C | n | n | n | n | n | n
Cc1cc(C)nc(/N=C(\N)Nc2ccc(S(=O)(=O)O)cc2)n1 | x | n | n | x | x | n
Cc1cc(Cl)ccc1NC(=O)c1ccc2c(c1)CCN2S(C)(=O)=O | x | n | n | x | x | x
Cc1ccc(/C=C2\CCC3=C2OC(N)=C(C#N)C3c2ccc(C)cc2)cc1 (centres undefined) | n | n | n | 75.7 | n | 57.8
O=C1C2C3C=CC(C3=C(c3ccccc3)c3ccccc3)C2C(=O)N1Cc1ccccc1 (centres undefined) | n | n | n | n | n | 63
CSc1ncc(CN2CCCC(C(=O)Nc3ccc(-c4ccco4)cc3)C2)cn1 (centres undefined) | n | n | n | 57 | n | x
COc1ccc2c(CC(=O)Nc3ccc(OC)c(NS(=O)(=O)c4ccc(F)cc4)c3)coc2c1 | n | n | n | 68 | n | n
OCCC1CN(Cc2ccccc2OC2CCCC2)CCN1Cc1ccsc1 (centres undefined) | n | 20 | n | n | n | n
CN(C)c1ccc(/C=C2\CCC/C(=C\c3ccccc3)C2=O)cc1 | n | n | n | n | n | 118.6
Cc1ccc(-c2ccc(=O)n(Cc3ccc(F)cc3)n2)cc1 | n | n | n | n | n | x
CC(OC(=O)c1ccccc1O)C(=O)Nc1cccc(Cl)c1 (centres undefined) | n | n | n | n | n | n
CC(C)(C)c1ccc(OCC(=O)Nc2ccc3c4c(cccc24)C(=O)NC3=O)cc1 | x | n | n | x | x | 57.0
Cc1ccc(-c2cc(C(=O)Nc3ccccn3)c3ccccc3n2)o1 | n | n | n | 64 | n | n
CCN(CC)C(=O)Cn1cc(C(=O)C(=O)N2CCc3ccccc32)c2ccccc21 | n | n | n | n | n | n
CCN(CC)c1ccc2c(Cl)c(Br)c(=O)oc2c1 | n | 41 | n | n | n | n
O=C1NC(=O)[C@@H]2C3c4ccccc4C=CN3[C@H](C(=O)c3cccs3)[C@H]12 (some centres undefined) | n | n | n | n | n | 88
O=C(NCc1cccnc1)c1ccc(-c2ccc(Cl)cc2)o1 | n | n | n | n | n | n
CCOc1ccccc1N(C(=O)c1snc(C(N)=O)c1N)C(C(=O)NC1CCCC1)c1ccco1 (centres undefined) | n | 20.9 | n | n | n | n
SMILES | ZTA DNA inh | GPR7 antagonist | HCV NS3 hel inh | core dimer inh | EBNA-1 inh | EBV gp42 inh
O=C(CCCN1C(=O)c2cccc3cccc(c23)C1=O)Nc1nccs1 | n | n | n | n | n | n
Cc1ccn(C(=O)c2ccc(NC(=O)C3CCCCC3)cc2)n1 | n | n | n | n | n | 181
CN(C)CCCNC(=S)NCC(c1ccc(Cl)cc1Cl)c1c[nH]c2ccccc12 (centres undefined) | n | 75.3 | n | n | n | x
CCC1=NN(C(=O)c2ccc(Cl)cc2)C(O)(c2ccccc2)C1 (centres undefined) | n | n | n | n | n | x
COc1ccc(COc2cccnc2N)cc1 | n | 20 | n | n | n | n
CC1(c2ccc3noc(-c4ccc(F)cc4)c3c2)OCCO1 | n | n | n | n | n | 86
COc1cccc(-c2c(NC(=O)c3ccco3)oc3ccccc3c2=O)c1 | n | n | n | n | n | x
S=C1CCSc2ccc(Cl)cc2N1 | x | n | n | x | x | n
